# Results: ChEMBL document CHEMBL4364345, “Synthesis and evaluation of 1,3,4-oxadiazole derivatives for development as broad-spectrum antibiotics” (Bioorg Med Chem, 2019)
# Activity calls are given as the source filed them.
# Tests used:
# Kocuria rhizophila = assay: Antimicrobial activity against Kocuria rhizophila clinical isolate at 50 ug/disk incubated for 20 +/- 4 hrs by agar disk diffusion method; format: functional; conditions: read-out: DIZ
# Summary of the method: (§1)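 Agar disk diffusion on Mueller-Hinton agar swab-seeded from a 0.5 McFarland inoculum (about 10^8 CFU/ml). Cellulose discs got 50 μg compound (10 μl of 5 g/L in DMSO); a 10 μL DMSO disc was the control. Incubated aerobically at 35 ± 2 °C for 20 ± 4 h, then growth-inhibition diameters measured.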
# Staphylococcus aureus [1] = assay: Antimicrobial activity against Staphylococcus aureus clinical isolate at 50 ug/disk incubated for 20 +/- 4 hrs by agar disk diffusion method; format: functional; conditions: read-out: DIZ; summary of the method: as §1
# [2] = tested on: Staphylococcus epidermidis; assay: Antimicrobial activity against Staphylococcus epidermidis clinical isolate at 50 ug/disk incubated for 20 +/- 4 hrs by agar disk diffusion method; format: functional; conditions: read-out: DIZ; summary of the method: as §1
# Bacillus subtilis = assay: Antimicrobial activity against Bacillus subtilis clinical isolate at 50 ug/disk incubated for 20 +/- 4 hrs by agar disk diffusion method; format: functional; conditions: read-out: DIZ; summary of the method: as §1
# Enterococcus faecium [3] = assay: Antimicrobial activity against Enterococcus faecium AUS0004 at 50 ug/disk incubated for 20 +/- 4 hrs by agar disk diffusion method; format: functional; conditions: read-out: DIZ; summary of the method: as §1
# Bacteroides fragilis = assay: Antimicrobial activity against Bacteroides fragilis ATCC 25285 at 50 ug/disk incubated for 20 +/- 4 hrs by agar disk diffusion method; format: functional; conditions: read-out: DIZ
# Summary of the method: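 Anaerobic disk diffusion: MH agar + 5% horse blood seeded from a 0.5 McFarland swab, with discs of 50 μg compound (10 μl of 5 g/L DMSO solution) and a DMSO control disc. Kept at 35 ± 2 °C under anaerobic conditions for 20 ± 4 h; inhibition diameters recorded.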
# Enterobacter cloacae = assay: Antimicrobial activity against Enterobacter cloacae clinical isolate at 50 ug/disk incubated for 20 +/- 4 hrs by agar disk diffusion method; format: functional; conditions: read-out: DIZ; summary of the method: as §1
# Escherichia coli [4] = assay: Antimicrobial activity against Escherichia coli clinical isolate at 50 ug/disk incubated for 20 +/- 4 hrs by agar disk diffusion method; format: functional; conditions: read-out: DIZ; summary of the method: as §1
# Klebsiella pneumoniae = assay: Antimicrobial activity against Klebsiella pneumoniae clinical isolate at 50 ug/disk incubated for 20 +/- 4 hrs by agar disk diffusion method; format: functional; conditions: read-out: DIZ; summary of the method: as §1
# Morganella morganii [5] = assay: Antimicrobial activity against Morganella morganii EB6 clinical isolate at 50 ug/disk incubated for 20 +/- 4 hrs by agar disk diffusion method; format: functional; conditions: read-out: DIZ; summary of the method: as §1
# Morganella morganii [6] = assay: Antimicrobial activity against Morganella morganii EB8clinical isolate at 50 ug/disk incubated for 20 +/- 4 hrs by agar disk diffusion method; format: functional; conditions: EB8, read-out: DIZ; summary of the method: as §1
# [7] = tested on: Mycolicibacterium fortuitum; assay: Antimicrobial activity against Mycobacterium fortuitum clinical isolate at 50 ug/disk incubated for 4 days by agar disk diffusion method; format: functional; conditions: 96 h, read-out: DIZ
# Summary of the method: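 On MH agar with 5% horse blood, a 0.5 McFarland inoculum was swabbed and discs with 50 μg compound (from 5 g/L in DMSO) were laid down, alongside a DMSO control disc. Incubation was humid and aerobic at 35 ± 2 °C for 4 days, then growth-inhibition diameters were measured.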
# Staphylococcus aureus [8] = assay: Antimicrobial activity against Staphylococcus aureus ATCC 29213 by broth microdilution method; format: functional
# Summary of the method: (§2)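 MICs were set by broth microdilution following EUCAST guidelines, from three independent experiments reported as values or ranges. MICs were measured only where disk-diffusion inhibition diameters were 9 mm or more.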
# [9] = tested on: Staphylococcus epidermidis; assay: Antimicrobial activity against Staphylococcus epidermidis clinical isolate by broth microdilution method; format: functional; summary of the method: as §2
# Streptococcus pyogenes = assay: Antimicrobial activity against Streptococcus pyogenes clinical isolate by broth microdilution method; format: functional; summary of the method: as §2
# Enterococcus faecalis [10] = assay: Antimicrobial activity against Enterococcus faecalis ATCC 29212 by broth microdilution method; format: functional; summary of the method: as §2
# [11] = tested on: Mycobacteroides abscessus; assay: Antimicrobial activity against Mycobacterium abscessus clinical isolate by broth microdilution method; format: functional; summary of the method: as §2
# Enterococcus faecalis [12] = assay: Synergistic antimicrobial activity against Enterococcus faecalis ATCC 29212 assessed as DIZ at 50 ug/disk incubated for 20 +/- 4 hrs in presence of erythromycin by agar disk diffusion method (reference value: 20 millimeter); format: functional; conditions: read-out: DIZ
# Enterococcus faecalis [13] = assay: Synergistic antimicrobial activity against Enterococcus faecalis ATCC 29212 assessed as DIZ at 50 ug/disk incubated for 20 +/- 4 hrs in presence of streptomycin by agar disk diffusion method (reference value: 18 millimeter); format: functional; conditions: read-out: DIZ
# Enterococcus faecium [14] = assay: Synergistic antimicrobial activity against Enterococcus faecium AUS0004 assessed as DIZ at 50 ug/disk incubated for 20 +/- 4 hrs in presence of rifampicin by agar disk diffusion method (reference value: 10 millimeter); format: functional; conditions: read-out: DIZ
# Enterococcus faecium [15] = assay: Synergistic antimicrobial activity against Enterococcus faecium AUS0004 assessed as DIZ at 50 ug/disk incubated for 20 +/- 4 hrs in presence of imipenem by agar disk diffusion method (reference value: 6 millimeter); format: functional; conditions: read-out: DIZ
# Enterococcus faecium [16] = assay: Synergistic antimicrobial activity against Enterococcus faecium AUS0004 assessed as DIZ at 50 ug/disk incubated for 20 +/- 4 hrs in presence of streptomycin by agar disk diffusion method (reference value: 22 millimeter); format: functional; conditions: read-out: DIZ
# Listeria monocytogenes = assay: Synergistic antimicrobial activity against Listeria monocytogenes clinical isolate assessed as DIZ at 50 ug/disk incubated for 20 +/- 4 hrs in presence of moxalactam by agar disk diffusion method (reference value: 13 millimeter); format: functional; conditions: read-out: DIZ
# MCF7 = assay: Cytotoxicity against human MCF7 cells assessed as decrease in cell viability in MTT assay; format: cell-based
# Summary of the method: (§3)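 Cell viability was measured by MTT on a robotic screening platform. Residual viability was expressed as a percentage of the mean viable cells in DMSO-treated controls. Under 25-30% viability was considered cytotoxic, and IC50 values were derived.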
# [17] = Cytotoxicity against human NHFB cells assessed as decrease in cell viability in MTT assay; format: cell-based; summary of the method: as §3
# Escherichia coli [18] = assay: Antimicrobial activity against Escherichia coli BW25113 at 10 mM/disk incubated for 20 +/- 4 hrs by agar disk diffusion method; format: functional; conditions: read-out: DIZ
# Escherichia coli [19] = assay: Antimicrobial activity against Escherichia coli BW25113 by broth microdilution method; format: functional
# Summary of the method: (§4)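 MIC by broth microdilution per EUCAST guidelines, in E. coli BW25113 and its previously described deletion derivative.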
# Escherichia coli [20] = assay: Antimicrobial activity against arfA-arfB TolC deficient Escherichia coli BW25113 by agar disk diffusion method; format: functional
# Escherichia coli [21] = assay: Antimicrobial activity against clpP-TolC deficient Escherichia coli BW25113 by agar disk diffusion method; format: functional
# NCI-H727 = assay: Cytotoxicity against human NCI-H727 cells assessed as decrease in cell viability in MTT assay; format: cell-based; summary of the method: as §3
# Escherichia coli [22] = assay: Antimicrobial activity against TolC deficient Escherichia coli BW25113 by broth microdilution method; format: functional; summary of the method: as §4
# Escherichia coli [23] = assay: Bactericidal activity against TolC deficient Escherichia coli BW25113 by broth microdilution method; format: functional
Compound,zone of inhibition at 50 µg/disc (Kocuria rhizophila) [mm],zone of inhibition at 50 µg/disc (Staphylococcus aureus [1]) [mm],zone of inhibition at 50 µg/disc [2] [mm],zone of inhibition at 50 µg/disc (Bacillus subtilis) [mm],zone of inhibition at 50 µg/disc (Enterococcus faecium [3]) [mm],zone of inhibition at 50 µg/disc (Bacteroides fragilis) [mm],zone of inhibition at 50 µg/disc (Enterobacter cloacae) [mm],zone of inhibition at 50 µg/disc (Escherichia coli [4]) [mm],zone of inhibition at 50 µg/disc (Klebsiella pneumoniae) [mm],zone of inhibition at 50 µg/disc (Morganella morganii [5]) [mm],zone of inhibition at 50 µg/disc (Morganella morganii [6]) [mm],zone of inhibition at 50 µg/disc [7] [mm],MIC (Staphylococcus aureus [8]) [mg/L],MIC [9] [mg/L],MIC (Streptococcus pyogenes) [mg/L],MIC (Enterococcus faecalis [10]) [mg/L],MIC [11],IC50 (MCF7) [µM],IC50 [17] [µM],zone of inhibition at 10000 µM (Escherichia coli [18]) [mm],other results
O=C(Nc1ncc(-c2ccc(F)cc2)o1)c1ccc(Cl)cc1,18,20,18,15,12,8,6,6,6,6,6,12,0.5 to 4,0.25,32 to 64,2 to 16,inactive,4,> 25,6,zone of inhibition at 50 µg/disc (Enterococcus faecalis [12]): 20 mm; zone of inhibition at 50 µg/disc (Enterococcus faecalis [13]): 19 mm; zone of inhibition at 50 µg/disc (Enterococcus faecium [14]): 15 mm; zone of inhibition at 50 µg/disc (Enterococcus faecium [15]): 13 mm; zone of inhibition at 50 µg/disc (Enterococcus faecium [16]): 21 mm; zone of inhibition at 50 µg/disc (Listeria monocytogenes): 17 mm; MIC (Escherichia coli [19]): > 128 µM; diameter of the inhibition zone (DIZ) (Escherichia coli [20]): 14 mm; diameter of the inhibition zone (DIZ) (Escherichia coli [21]): 13.3 mm
O=C(Nc1nnc(-c2ccc(C(F)(F)F)cc2)o1)c1cccc(Cl)c1,30,28,27,24,21,11,6,6,6,6,6,23,2,0.0625 to 0.25,4 to 32,0.125 to 1,32 to 64 mg/L,15,> 25,6,zone of inhibition at 50 µg/disc (Enterococcus faecalis [12]): 24 mm; zone of inhibition at 50 µg/disc (Enterococcus faecalis [13]): 24 mm; zone of inhibition at 50 µg/disc (Enterococcus faecium [14]): 26 mm; zone of inhibition at 50 µg/disc (Enterococcus faecium [15]): 24 mm; zone of inhibition at 50 µg/disc (Enterococcus faecium [16]): 26 mm; zone of inhibition at 50 µg/disc (Listeria monocytogenes): 33 mm; IC50 (NCI-H727): 10 µM; MIC (Escherichia coli [19]): > 128 µM; MBC (Escherichia coli [22]): 16 µM; MIC (Escherichia coli [22]): 0.25 µM; diameter of the inhibition zone (DIZ) (Escherichia coli [20]): 22.6 mm; diameter of the inhibition zone (DIZ) (Escherichia coli [21]): 22.3 mm; MBC (Escherichia coli [23]): 16 µM
O=C(Nc1nnc(-c2ccc(C(F)(F)F)cc2)o1)c1ccc(Cl)nc1,28,30,28,24,23,16,6,6,6,6,6,19,2 to 4,1 to 2,32,2 to 4,16 to 32 mg/L,> 25,> 25,6,zone of inhibition at 50 µg/disc (Enterococcus faecalis [12]): 23 mm; zone of inhibition at 50 µg/disc (Enterococcus faecalis [13]): 22 mm; zone of inhibition at 50 µg/disc (Enterococcus faecium [14]): 22 mm; zone of inhibition at 50 µg/disc (Enterococcus faecium [15]): 24 mm; zone of inhibition at 50 µg/disc (Enterococcus faecium [16]): 26 mm; zone of inhibition at 50 µg/disc (Listeria monocytogenes): 30 mm; IC50 (NCI-H727): > 25 µM; MIC (Escherichia coli [19]): > 128 µM; MIC (Escherichia coli [22]): 1 µM; diameter of the inhibition zone (DIZ) (Escherichia coli [20]): 22.05 mm; diameter of the inhibition zone (DIZ) (Escherichia coli [21]): 27 mm; MBC (Escherichia coli [23]): > 32 µM
O=C(Nc1nnc(-c2ccc(F)cc2)o1)c1ccc(Cl)cc1,11,17,15,12,6,6,6,6,6,6,6,9,0.5 to 4,0.5 to 4,32 to 64,16,64 mg/L,22,> 25,6,IC50 (NCI-H727): 18 µM; MIC (Escherichia coli [19]): > 128 µM; MIC (Escherichia coli [22]): 2 µM; diameter of the inhibition zone (DIZ) (Escherichia coli [20]): 12.3 mm; diameter of the inhibition zone (DIZ) (Escherichia coli [21]): 14.3 mm; MBC (Escherichia coli [23]): > 32 µM
